Measured values taken from ChEMBL document CHEMBL5329156, “Discovery and development of novel substituted monohydrazides as potent antifungal agents” (RSC Med Chem, 2023).
Converted amounts (≈) assume the structure as drawn.

Legend:
Assay type in all cases: functional
Nakaseomyces glabratus [1] = assay: Antifungal activity against Candida glabrata ATCC 2001 assessed as fungal growth inhibition by double dilution method
In short: (§1)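 Broth microdilution after CLSI M27-A3/M38-A2 with minor changes. Single colony grown overnight in YPD at 35 °C, 200 rpm. Compound final range 0.06-31.3 µg/mL; incubated 48 h at 35 °C.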

Aspergillus terreus = assay: Antifungal activity against Aspergillus terreus ATCC MYA-3633 assessed as fungal growth inhibition by double dilution method
[Candida] auris [2] = Antifungal activity against Candida auris AR Bank # 0390 assessed as fungal growth inhibition by double dilution method; conditions: Candidozyma auris; in short: as §1
Pichia kudriavzevii = assay: Antifungal activity against Pichia kudriavzevii ATCC 6258 assessed as fungal growth inhibition by double dilution method; in short: as §1
Candida albicans [3] = assay: Antifungal activity against itraconazole/fluconazole susceptible Candida albicans ATCC MYA-2876 assessed as fungal growth inhibition by double dilution method
In short: (§2)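 Broth microdilution after CLSI M27-A3/M38-A2 with minor modifications. A single colony was grown overnight in YPD at 35 °C with shaking at 200 rpm. Cells were mixed 1:1 with compound (final 0.06-31.3 µg/mL, from DMSO stocks) and incubated 48 h at 35 °C.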

Aspergillus flavus = assay: Antifungal activity against Aspergillus flavus ATCC MYA-3631 assessed as fungal growth inhibition by double dilution method
Candida albicans [4] = assay: Antifungal activity against Candida albicans ATCC 10231 assessed as fungal growth inhibition by double dilution method; in short: as §1
Candida albicans [5] = assay: Antifungal activity against itraconazole/fluconazole susceptible Candida albicans ATCC MYA-2310 assessed as fungal growth inhibition by double dilution method; in short: as §2
Nakaseomyces glabratus [6] = assay: Antifungal activity against Candida glabrata ATCC 22019 assessed as fungal growth inhibition by double dilution method; in short: as §1
Cryptococcus neoformans = assay: Antifungal activity against Cryptococcus neoformans ATCC MYA-895 assessed as fungal growth inhibition by double dilution method; in short: as §1
Candida albicans [7] = assay: Antifungal activity against itraconazole/fluconazole resistant Candida albicans ATCC MYA-1237 assessed as fungal growth inhibition by double dilution method; in short: as §2
[Candida] auris [8] = Antifungal activity against Candida auris AR Bank # 0384 assessed as fungal growth inhibition by double dilution method; conditions: Candidozyma auris; in short: as §1
Candida albicans [9] = assay: Antifungal activity against itraconazole/fluconazole resistant Candida albicans ATCC 90819 assessed as fungal growth inhibition by double dilution method; in short: as §2
Aspergillus fumigatus [10] = assay: Antifungal activity against Aspergillus fumigatus NRRL 5109 assessed as fungal growth inhibition by double dilution method
Candida albicans [11] = assay: Antifungal activity against Candida albicans ATCC 64124 assessed as fungal growth inhibition by double dilution method; in short: as §2
Aspergillus fumigatus [12] = assay: Antifungal activity against Aspergillus fumigatus NRRL 163 assessed as fungal growth inhibition by double dilution method
Aspergillus fumigatus [13] = assay: Antifungal activity against Aspergillus fumigatus NRRL 6113 assessed as fungal growth inhibition by double dilution method
Candida albicans [14] = assay: Antifungal activity against itraconazole/fluconazole resistant Candida albicans ATCC MYA-1003 assessed as fungal growth inhibition by double dilution method; in short: as §2
Aspergillus nidulans = assay: Antifungal activity against Aspergillus nidulans ATCC 38163 assessed as fungal growth inhibition by double dilution method

Structure (SMILES) | MIC (Nakaseomyces glabratus [1]) | MIC (Aspergillus terreus) | MIC ([Candida] auris [2]) | MIC (Pichia kudriavzevii) | MIC (Candida albicans [3]) | MIC (Aspergillus flavus) | MIC (Candida albicans [4]) | MIC (Candida albicans [5]) | MIC (Nakaseomyces glabratus [6]) | MIC (Cryptococcus neoformans) | MIC (Candida albicans [7]) | MIC ([Candida] auris [8]) | MIC (Candida albicans [9]) | MIC (Aspergillus fumigatus [10]) | MIC (Candida albicans [11]) | MIC (Aspergillus fumigatus [12]) | MIC (Aspergillus fumigatus [13]) | MIC (Candida albicans [14]) | MIC (Aspergillus nidulans)
COc1ccc(NNC(=O)c2cccc(F)n2)cc1 | 0.98 µg/mL (≈ 3.75 µM) | 15.6 µg/mL (≈ 59.7 µM) | 1.95 µg/mL (≈ 7.46 µM) | 0.49 µg/mL (≈ 1.88 µM) | 0.98 µg/mL (≈ 3.75 µM) | > 31.3 µg/mL | 0.24 µg/mL (≈ 0.919 µM) | 0.98 µg/mL (≈ 3.75 µM) | 7.8 µg/mL (≈ 29.9 µM) | 0.24 µg/mL (≈ 0.919 µM) | 0.98 µg/mL (≈ 3.75 µM) | 1.95 µg/mL (≈ 7.46 µM) | 1.95 µg/mL (≈ 7.46 µM) | > 31.3 µg/mL | 1.95 µg/mL (≈ 7.46 µM) | > 31.3 µg/mL | 15.6 µg/mL (≈ 59.7 µM) | 0.98 µg/mL (≈ 3.75 µM) | 1.95 µg/mL (≈ 7.46 µM)
O=C(NNc1ccc(F)cc1)c1ccc(F)cc1F | 7.8 µg/mL (≈ 29.3 µM) | 3.9 µg/mL (≈ 14.6 µM) | 1.95 µg/mL (≈ 7.32 µM) | 1.95 µg/mL (≈ 7.32 µM) | 7.8 µg/mL (≈ 29.3 µM) | > 31.3 µg/mL | 0.49 µg/mL (≈ 1.84 µM) | 3.9 µg/mL (≈ 14.6 µM) | 15.6 µg/mL (≈ 58.6 µM) | 0.49 µg/mL (≈ 1.84 µM) | 1.95 µg/mL (≈ 7.32 µM) | 1.95 µg/mL (≈ 7.32 µM) | 1.95 µg/mL (≈ 7.32 µM) | > 31.3 µg/mL | 7.8 µg/mL (≈ 29.3 µM) | > 31.3 µg/mL | > 31.3 µg/mL | 1.95 µg/mL (≈ 7.32 µM) | 3.9 µg/mL (≈ 14.6 µM)
O=C(NNc1ccc(F)cc1)c1ncc(F)cc1F | 15.6 µg/mL (≈ 58.4 µM) | 3.9 µg/mL (≈ 14.6 µM) | 0.98 µg/mL (≈ 3.67 µM) | 0.49 µg/mL (≈ 1.83 µM) | 1.95 µg/mL (≈ 7.3 µM) | 7.8 µg/mL (≈ 29.2 µM) | 0.98 µg/mL (≈ 3.67 µM) | 3.9 µg/mL (≈ 14.6 µM) | 3.9 µg/mL (≈ 14.6 µM) | 0.49 µg/mL (≈ 1.83 µM) | 1.95 µg/mL (≈ 7.3 µM) | 1.95 µg/mL (≈ 7.3 µM) | 1.95 µg/mL (≈ 7.3 µM) | > 31.3 µg/mL | 1.95 µg/mL (≈ 7.3 µM) | > 31.3 µg/mL | > 31.3 µg/mL | 0.98 µg/mL (≈ 3.67 µM) | 0.49 µg/mL (≈ 1.83 µM)
COc1cccc(NNC(=O)c2cccc(F)n2)c1 | 15.6 µg/mL (≈ 59.7 µM) | 3.9 µg/mL (≈ 14.9 µM) | 0.98 µg/mL (≈ 3.75 µM) | 0.24 µg/mL (≈ 0.919 µM) | 0.49 µg/mL (≈ 1.88 µM) | > 31.3 µg/mL | 0.98 µg/mL (≈ 3.75 µM) | 1.95 µg/mL (≈ 7.46 µM) | 3.9 µg/mL (≈ 14.9 µM) | 0.49 µg/mL (≈ 1.88 µM) | 1.95 µg/mL (≈ 7.46 µM) | 1.95 µg/mL (≈ 7.46 µM) | 3.9 µg/mL (≈ 14.9 µM) | 7.8 µg/mL (≈ 29.9 µM) | 0.98 µg/mL (≈ 3.75 µM) | 15.6 µg/mL (≈ 59.7 µM) | > 31.3 µg/mL | 0.98 µg/mL (≈ 3.75 µM) | 1.95 µg/mL (≈ 7.46 µM)
COc1ccc(NNC(=O)c2ncc(F)cc2F)cc1 | 7.8 µg/mL (≈ 27.9 µM) | 31.3 µg/mL (≈ 112 µM) | 0.98 µg/mL (≈ 3.51 µM) | 0.98 µg/mL (≈ 3.51 µM) | 1.95 µg/mL (≈ 6.98 µM) | > 31.3 µg/mL | 1.95 µg/mL (≈ 6.98 µM) | 1.95 µg/mL (≈ 6.98 µM) | 7.8 µg/mL (≈ 27.9 µM) | 1.95 µg/mL (≈ 6.98 µM) | 0.98 µg/mL (≈ 3.51 µM) | 3.9 µg/mL (≈ 14 µM) | 1.95 µg/mL (≈ 6.98 µM) | 31.3 µg/mL (≈ 112 µM) | 1.95 µg/mL (≈ 6.98 µM) | 31.3 µg/mL (≈ 112 µM) | 31.3 µg/mL (≈ 112 µM) | 0.98 µg/mL (≈ 3.51 µM) | 1.95 µg/mL (≈ 6.98 µM)
O=C(NNc1cccc(F)c1)c1ccc(F)cc1F | 7.8 µg/mL (≈ 29.3 µM) | 1.95 µg/mL (≈ 7.32 µM) | 0.24 µg/mL (≈ 0.902 µM) | 1.95 µg/mL (≈ 7.32 µM) | 3.9 µg/mL (≈ 14.6 µM) | > 31.3 µg/mL | 0.24 µg/mL (≈ 0.902 µM) | 3.9 µg/mL (≈ 14.6 µM) | 3.9 µg/mL (≈ 14.6 µM) | 1.95 µg/mL (≈ 7.32 µM) | 0.98 µg/mL (≈ 3.68 µM) | 1.95 µg/mL (≈ 7.32 µM) | 7.8 µg/mL (≈ 29.3 µM) | > 31.3 µg/mL | 1.95 µg/mL (≈ 7.32 µM) | > 31.3 µg/mL | > 31.3 µg/mL | 1.95 µg/mL (≈ 7.32 µM) | 3.9 µg/mL (≈ 14.6 µM)
COc1ccc(NNC(=O)c2ccc(F)cn2)cc1 | 1.95 µg/mL (≈ 7.46 µM) | 31.3 µg/mL (≈ 120 µM) | 0.49 µg/mL (≈ 1.88 µM) | 0.24 µg/mL (≈ 0.919 µM) | 0.98 µg/mL (≈ 3.75 µM) | > 31.3 µg/mL | 0.24 µg/mL (≈ 0.919 µM) | 0.98 µg/mL (≈ 3.75 µM) | 3.9 µg/mL (≈ 14.9 µM) | ≤ 0.06 µg/mL | 0.49 µg/mL (≈ 1.88 µM) | 3.9 µg/mL (≈ 14.9 µM) | 0.98 µg/mL (≈ 3.75 µM) | > 31.3 µg/mL | 0.98 µg/mL (≈ 3.75 µM) | > 31.3 µg/mL | > 31.3 µg/mL | 0.49 µg/mL (≈ 1.88 µM) | 1.95 µg/mL (≈ 7.46 µM)
O=C(NNc1cccc(F)c1)c1ncc(F)cc1F | 31.3 µg/mL (≈ 117 µM) | 3.9 µg/mL (≈ 14.6 µM) | 1.95 µg/mL (≈ 7.3 µM) | 0.24 µg/mL (≈ 0.898 µM) | 1.95 µg/mL (≈ 7.3 µM) | > 31.3 µg/mL | 0.24 µg/mL (≈ 0.898 µM) | 1.95 µg/mL (≈ 7.3 µM) | 1.95 µg/mL (≈ 7.3 µM) | ≤ 0.06 µg/mL | 3.9 µg/mL (≈ 14.6 µM) | 1.95 µg/mL (≈ 7.3 µM) | 3.9 µg/mL (≈ 14.6 µM) | > 31.3 µg/mL | 0.98 µg/mL (≈ 3.67 µM) | > 31.3 µg/mL | > 31.3 µg/mL | 1.95 µg/mL (≈ 7.3 µM) | 0.98 µg/mL (≈ 3.67 µM)
